What was measured:
[1] = Drug concentration in female Lister Hooded pigmented rat eye assessed as radioactivity per gram of tissue at 20 mg/kg administered as single dose via gastric gavage measured after 336 hrs by autoradiographic analysis; assay type: ADME, organism-based; design: dose 20 mg/kg, dosed compound name [14C]Sunitinib; settings: in vivo, po
Outline: (§1)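 Lister Hooded (pigmented) rats, ca 7-8 weeks old, acclimated 7 days, given [14C]sunitinib L-malate by gastric gavage at 20 mg/kg (15 mg freebase/kg, 100 µCi/kg). One male and one female killed by CO2 at 24, 72, 168 and 336 h. Carcasses frozen in solid CO2/hexane and embedded in frozen cellulose. 30 µm sagittal cryosections were freeze-dried. Tissue radioactivity measured by quantitative whole-body autoradiography against calibration standards, with background subtracted.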

Brain [2] = assay: Drug concentration in male albino rat brain assessed as radioactivity per gram of tissue at 20 mg/kg administered as single dose via gastric gavage measured after 72 hrs by autoradiographic analysis; assay type: ADME, organism-based; design: dose 20 mg/kg, dosed compound name [14C]Sunitinib; settings: in vivo, po
Brain [3] = assay: Drug concentration in male albino rat brain assessed as radioactivity per gram of tissue at 20 mg/kg administered as single dose via gastric gavage measured after 3 hrs by autoradiographic analysis; assay type: ADME, organism-based; design: dose 20 mg/kg, dosed compound name [14C]Sunitinib; settings: in vivo, po
Spleen [4] = assay: Drug concentration in female albino rat spleen assessed as radioactivity per gram of tissue at 20 mg/kg administered as single dose via gastric gavage measured after 72 hrs by autoradiographic analysis; assay type: ADME, organism-based; design: dose 20 mg/kg, dosed compound name [14C]Sunitinib; settings: in vivo, po
Homo sapiens [5] = assay: Apparent oral clearance as total radioactivity in human plasma at 50 mg, po administered as single dose measured up to 24 hrs by LC/MS/MS analysis; assay type: ADME, organism-based; design: dosed compound name [14C]Sunitinib; settings: in vivo
Homo sapiens [6] = assay: Terminal half life as total radioactivity in human plasma at 50 mg, po administered as single dose measured up to 24 hrs by LC/MS/MS analysis; assay type: ADME, organism-based; design: dosed compound name [14C]Sunitinib; settings: in vivo
Stomach [7] = assay: Drug concentration in male Lister Hooded pigmented rat stomach assessed as radioactivity per gram of tissue at 20 mg/kg administered as single dose via gastric gavage measured after 24 hrs by autoradiographic analysis; assay type: ADME, organism-based; design: dose 20 mg/kg, dosed compound name [14C]Sunitinib; settings: in vivo, po
Spleen [8] = assay: Drug concentration in female albino rat spleen assessed as radioactivity per gram of tissue at 20 mg/kg administered as single dose via gastric gavage measured after 24 hrs by autoradiographic analysis; assay type: ADME, organism-based; design: dose 20 mg/kg, dosed compound name [14C]Sunitinib; settings: in vivo, po
Spinal cord = assay: Drug concentration in male albino rat spinal cord assessed as radioactivity per gram of tissue at 20 mg/kg administered as single dose via gastric gavage measured after 6 hrs by autoradiographic analysis; assay type: ADME, organism-based; design: dose 20 mg/kg, dosed compound name [14C]Sunitinib; settings: in vivo, po
[9] = Drug concentration in male Lister Hooded pigmented rat eye assessed as radioactivity per gram of tissue at 20 mg/kg administered as single dose via gastric gavage measured after 336 hrs by autoradiographic analysis; assay type: ADME, organism-based; design: dose 20 mg/kg, dosed compound name [14C]Sunitinib; settings: in vivo, po
Zone of skin [10] = assay: Drug concentration in female Lister Hooded pigmented rat abdomen skin assessed as radioactivity per gram of tissue at 20 mg/kg administered as single dose via gastric gavage measured after 168 hrs by autoradiographic analysis; assay type: ADME, organism-based; design: dose 20 mg/kg, dosed compound name [14C]Sunitinib; settings: in vivo, po
Outline: (§2)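 Pigmented Lister Hooded rats, 7-8 weeks old, received [14C]sunitinib L-malate by gavage at 20 mg/kg (15 mg freebase/kg, 100 µCi/kg). One rat per sex was killed by CO2 at each of 24, 72, 168 and 336 h. Carcasses were frozen in solid CO2/hexane and cut into 30 µm sagittal sections, then freeze-dried. Tissue radioactivity was quantified by whole-body autoradiography calibrated against standards by regression (LOQ 0.04–0.06 µg eq/g).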

Harderian gland = assay: Drug concentration in female albino rat harderian gland assessed as radioactivity per gram of tissue at 20 mg/kg administered as single dose via gastric gavage measured after 3 hrs by autoradiographic analysis; assay type: ADME, organism-based; design: dose 20 mg/kg, dosed compound name [14C]Sunitinib; settings: in vivo, po
Outline: (§3)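 Sprague Dawley albino rats, ca 7-8 weeks old, dosed once by gastric gavage with [14C]sunitinib L-malate (15 mg freebase/kg, 100 µCi/kg). One male and one female killed by CO2 at 3, 6, 24, 72 and 168 h. Carcasses frozen in solid CO2/hexane, embedded and cut into 30 µm sagittal sections, then freeze-dried. Radioactivity quantified by whole-body autoradiography against standards by regression, background subtracted.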

Blood = assay: Drug concentration in female albino rat blood assessed as radioactivity per gram of tissue at 20 mg/kg administered as single dose via gastric gavage measured after 3 hrs by autoradiographic analysis; assay type: ADME, organism-based; design: dose 20 mg/kg, dosed compound name [14C]Sunitinib; settings: in vivo, po
Outline: (§4)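 Sprague Dawley (albino) rats, ca 7-8 weeks old, received a single gastric-gavage dose of [14C]sunitinib L-malate at 20 mg/kg (15 mg freebase/kg, 100 µCi/kg). One animal per sex killed by CO2 at 3, 6, 24, 72 and 168 h, then frozen in CO2/hexane. 30 µm sagittal sections were cut and freeze-dried. Radioactivity per gram quantified by whole-body autoradiography using regression against standards. LOQ 0.04–0.06 µg freebase equiv/g.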

[11] = Drug concentration in female albino rat salivary gland assessed as radioactivity per gram of tissue at 20 mg/kg administered as single dose via gastric gavage measured after 24 hrs by autoradiographic analysis; assay type: ADME, organism-based; design: dose 20 mg/kg, dosed compound name [14C]Sunitinib; settings: in vivo, po; outline: as §3
Zone of skin [12] = assay: Drug concentration in female albino rat abdomen skin assessed as radioactivity per gram of tissue at 20 mg/kg administered as single dose via gastric gavage measured after 168 hrs by autoradiographic analysis; assay type: ADME, organism-based; design: dose 20 mg/kg, dosed compound name [14C]Sunitinib; settings: in vivo, po; outline: as §4
[13] = Drug concentration in female albino rat bone marrow assessed as radioactivity per gram of tissue at 20 mg/kg administered as single dose via gastric gavage measured after 72 hrs by autoradiographic analysis; assay type: ADME, organism-based; design: dose 20 mg/kg, dosed compound name [14C]Sunitinib; settings: in vivo, po; outline: as §4
Rattus norvegicus = assay: Drug recovery in cage residue of female Sprague-Dawley rat at 5 mg/kg, iv administered as single dose during 0 to 72 hrs by liquid scintillation counting; assay type: ADME, organism-based; design: dose 5 mg/kg, dosed compound name [14C]Sunitinib, route intravenous; settings: in vivo
[14] = Drug concentration in male albino rat pituitary gland assessed as radioactivity per gram of tissue at 20 mg/kg administered as single dose via gastric gavage measured after 168 hrs by autoradiographic analysis; assay type: ADME, organism-based; design: dose 20 mg/kg, dosed compound name [14C]Sunitinib; settings: in vivo, po
[15] = Drug recovery in urine of female cynomolgus monkey at 6 mg/kg, po administered as single dose during 0 to 336 hrs by liquid scintillation counting; assay type: ADME, organism-based, Macaca fascicularis; design: dose 6 mg/kg, dosed compound name [14C]Sunitinib, route oral; settings: in vivo
[16] = Drug recovery in feces of female Sprague-Dawley rat at 15 mg/kg, po administered as single dose during 0 to 72 hrs by liquid scintillation counting; assay type: ADME, organism-based; design: dose 15 mg/kg, dosed compound name [14C]Sunitinib, route oral; settings: in vivo
Kidney = assay: Drug concentration in female albino rat kidney assessed as radioactivity per gram of tissue at 20 mg/kg administered as single dose via gastric gavage measured after 3 hrs by autoradiographic analysis; assay type: ADME, organism-based; design: dose 20 mg/kg, dosed compound name [14C]Sunitinib; settings: in vivo, po; outline: as §3
[17] = Drug concentration in male albino rat lachrymal gland assessed as radioactivity per gram of tissue at 20 mg/kg administered as single dose via gastric gavage measured after 3 hrs by autoradiographic analysis; assay type: ADME, organism-based; design: dose 20 mg/kg, dosed compound name [14C]Sunitinib; settings: in vivo, po
Adrenal = assay: Drug concentration in female Lister Hooded pigmented rat adrenal assessed as radioactivity per gram of tissue at 20 mg/kg administered as single dose via gastric gavage measured after 168 hrs by autoradiographic analysis; assay type: ADME, organism-based; design: dose 20 mg/kg, dosed compound name [14C]Sunitinib; settings: in vivo, po; outline: as §2
[18] = Drug concentration in female Lister Hooded pigmented rat skeletal muscle assessed as radioactivity per gram of tissue at 20 mg/kg administered as single dose via gastric gavage measured after 24 hrs by autoradiographic analysis; assay type: ADME, organism-based; design: dose 20 mg/kg, dosed compound name [14C]Sunitinib; settings: in vivo, po; outline: as §1
Small intestine = assay: Drug concentration in female albino rat small intestine assessed as radioactivity per gram of tissue at 20 mg/kg administered as single dose via gastric gavage measured after 6 hrs by autoradiographic analysis; assay type: ADME, organism-based; design: dose 20 mg/kg, dosed compound name [14C]Sunitinib; settings: in vivo, po
Cynomolgus monkey = assay: Terminal half life as total radioactivity in female cynomolgus monkey plasma at 6 mg/kg, po administered as single dose by LC/MS/MS analysis; assay type: ADME, organism-based, Macaca fascicularis; design: dose 6 mg/kg, dosed compound name [14C]Sunitinib, route oral; settings: in vivo
Stomach [19] = assay: Drug concentration in female Lister Hooded pigmented rat stomach assessed as radioactivity per gram of tissue at 20 mg/kg administered as single dose via gastric gavage measured after 24 hrs by autoradiographic analysis; assay type: ADME, organism-based; design: dose 20 mg/kg, dosed compound name [14C]Sunitinib; settings: in vivo, po; outline: as §1

A Radiolabel recovery [1] of 56.9 ugequiv, a Radiolabel recovery (Brain [2]) of 0.07 ugequiv and a Radiolabel recovery (Brain [3]) of 0.3 ugequiv were found for `CCN(CC)CCNC(=O)c1c(C)[nH]c(/[14CH]=C2\C(=O)Nc3ccc(F)cc32)c1C.O=C(O)C[C@H](O)C(=O)O` in this work. The Radiolabel recovery (Spleen [4]) was 0.27 ugequiv, the CL/F (Homo sapiens [5]) was 23.5 L/h and the “beta t1/2” value (Homo sapiens [6]) was 28.2 h. The Radiolabel recovery (Stomach [7]) was 0.67 ugequiv, the Radiolabel recovery (Spleen [8]) was 4.42 ugequiv and the Radiolabel recovery (Spinal cord) was 0.29 ugequiv. The Radiolabel recovery [9] was 39.4 ugequiv, the Radiolabel recovery (Zone of skin [10]) was 0.17 ugequiv and the Radiolabel recovery (Harderian gland) was 17.26 ugequiv. It also gave a Radiolabel recovery (Blood) of 1.66 ugequiv, a Radiolabel recovery [11] of 2.65 ugequiv and a Radiolabel recovery (Zone of skin [12]) of 0.26 ugequiv. For the same compound, the Radiolabel recovery [13] was 0.1 ugequiv, the Radiolabel recovery (Rattus norvegicus) was 1.1% and the Radiolabel recovery [14] was 0.76 ugequiv. It also gave a Radiolabel recovery [15] of 6.1%, a Radiolabel recovery [16] of 71.1% and a Radiolabel recovery (Kidney) of 16.11 ugequiv. For the same compound, the Radiolabel recovery [17] was 8.82 ugequiv, the Radiolabel recovery (Adrenal) was 0.35 ugequiv and the Radiolabel recovery [18] was 0.25 ugequiv. The Radiolabel recovery (Small intestine) was 10.28 ugequiv, the “beta t1/2” value (Cynomolgus monkey) was 121 h and the Radiolabel recovery (Stomach [19]) was 0.64 ugequiv.

From ChEMBL document CHEMBL3525900, “Pharmacokinetics, distribution, and metabolism of [14C]sunitinib in rats, monkeys, and humans” (Drug Metab Dispos, 2012)
